Inhibition and IC50 data for five compounds are collected here from ChEMBL document CHEMBL3822431, “Hydroxychalcone inhibitors of Streptococcus mutans glucosyl transferases and biofilms as potential anticaries agents” (Bioorg Med Chem Lett, 2016).

The target of test [1] is T1, Glucosyltransferase-I (Streptococcus mutans serotype c (strain ATCC 700610 / UA159)) (UniProt P08987).
T1 sequence (whole entry): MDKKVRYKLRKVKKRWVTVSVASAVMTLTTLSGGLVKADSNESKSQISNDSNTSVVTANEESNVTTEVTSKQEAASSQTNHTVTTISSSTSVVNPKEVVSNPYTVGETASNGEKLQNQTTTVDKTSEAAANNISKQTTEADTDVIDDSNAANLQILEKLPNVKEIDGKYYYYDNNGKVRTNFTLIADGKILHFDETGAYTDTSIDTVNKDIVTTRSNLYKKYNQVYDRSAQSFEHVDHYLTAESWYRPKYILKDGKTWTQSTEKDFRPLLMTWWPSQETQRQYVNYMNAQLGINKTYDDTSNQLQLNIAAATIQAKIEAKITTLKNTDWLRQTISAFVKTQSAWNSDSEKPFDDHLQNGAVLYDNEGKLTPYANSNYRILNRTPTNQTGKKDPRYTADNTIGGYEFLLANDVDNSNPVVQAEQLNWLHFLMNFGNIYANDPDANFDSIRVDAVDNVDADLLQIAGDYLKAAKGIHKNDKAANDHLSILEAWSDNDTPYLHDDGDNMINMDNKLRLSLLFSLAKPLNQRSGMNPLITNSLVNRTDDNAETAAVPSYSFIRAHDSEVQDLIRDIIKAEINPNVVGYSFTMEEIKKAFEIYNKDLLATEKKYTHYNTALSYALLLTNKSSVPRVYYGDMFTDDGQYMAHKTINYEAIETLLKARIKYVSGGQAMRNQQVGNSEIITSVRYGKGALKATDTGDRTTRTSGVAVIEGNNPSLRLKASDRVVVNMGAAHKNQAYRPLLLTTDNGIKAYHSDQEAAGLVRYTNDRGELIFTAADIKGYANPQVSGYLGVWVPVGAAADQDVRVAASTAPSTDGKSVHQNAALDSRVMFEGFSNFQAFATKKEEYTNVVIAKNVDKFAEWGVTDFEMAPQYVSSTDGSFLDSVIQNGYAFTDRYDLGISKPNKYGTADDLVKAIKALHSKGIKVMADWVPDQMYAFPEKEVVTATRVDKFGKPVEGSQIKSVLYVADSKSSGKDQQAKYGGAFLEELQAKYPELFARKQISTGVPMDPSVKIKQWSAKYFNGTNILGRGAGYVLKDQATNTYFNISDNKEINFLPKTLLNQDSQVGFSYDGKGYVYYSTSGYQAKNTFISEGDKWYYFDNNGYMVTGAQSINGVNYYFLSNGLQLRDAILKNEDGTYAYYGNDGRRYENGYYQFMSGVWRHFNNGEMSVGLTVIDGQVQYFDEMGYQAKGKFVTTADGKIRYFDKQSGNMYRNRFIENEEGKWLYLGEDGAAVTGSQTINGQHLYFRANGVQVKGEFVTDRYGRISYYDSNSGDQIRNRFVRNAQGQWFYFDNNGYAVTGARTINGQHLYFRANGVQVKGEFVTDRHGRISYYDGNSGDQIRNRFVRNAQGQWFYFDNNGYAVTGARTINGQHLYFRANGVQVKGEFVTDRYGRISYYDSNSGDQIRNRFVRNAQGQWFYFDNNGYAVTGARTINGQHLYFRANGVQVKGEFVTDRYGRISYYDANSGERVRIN
The test is described as follows: Inhibition of Wild-type Streptococcus mutans UA159 glucosyltransferase B at 50 uM by zymography. In short, it runs like this:
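Compound (50 µM) added to overnight S. mutans UA159 wild-type cultures; Gtfs concentrated from supernatants, run on duplicate SDS-PAGE; second gel used for zymogram, glucan band intensity taken as Gtf activity.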

The subject of test [2] is Streptococcus mutans. The test is described as follows: Inhibition of Gfp tagged Streptococcus mutans UA159 colony formation in guts of sucrose-dependent Drosophila colonization model at 50 uM measured 7 days post infection by fluorescent microscopy. In kind it is functional, organism-based. The method in brief:
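Drosophila fed Gfp-tagged S. mutans with compound at 50 µM; DMSO as negative control, ΔgtfB mutant as biofilm-defective comparator; gut fluorescence examined by fluorescent microscopy 7 days after infection.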

The test system of test [3] is Streptococcus mutans. The test is described as follows: Growth inhibition of Streptococcus mutans UA159 after 16 hrs. In kind it is organism-based. The conditions noted are these: Streptococcus mutans, UA159, 16 h; read-out: IC50. In short, it runs like this:
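S. mutans UA159 co-incubated with compound at various concentrations; growth measured at OD470.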

SMILES strings stand for the structures. Calls of active or inactive are those of the source. No cut-off for these calls is given here.

Regarding `O=C(/C=C\c1ccc(O)cc1O)c1ccc(O)cc1`, in test [1], the inhibition entry is “Active”.

On to `O=C(/C=C\c1ccc(O)cc1O)c1cccc(O)c1`, for which the inhibition entry (in test [1]; with Streptococcus mutans [2]) was “Active” in each case.

With `O=C(/C=C/c1cc(O)c(O)cc1O)c1ccccc1O` (stereo in doubt; 18c), the inhibition result in test [1] is “Active”.

By IC50 is commonly meant the point on the concentration scale where inhibition reaches its midpoint. On to `O=C(/C=C/c1ccc(O)cc1O)c1ccc(O)cc1`, for which the concentration for half-maximal inhibition (IC50) in the test on Streptococcus mutans [3] was determined as 1060 µM. Also, in test [1], the inhibition entry was “Active”.

Turning to `O=C(/C=C/c1ccc(O)cc1O)c1cccc(O)c1` (stereo in doubt; 9a), the inhibition result (in test [1]; in the test with Streptococcus mutans [2]) was “Active” throughout.
